Data from ChEMBL document CHEMBL5260806, “Hydrogen peroxide activated quinone methide precursors with enhanced DNA cross-linking capability and cytotoxicity towards cancer cells” (Eur J Med Chem, 2017).
pIC50: −log10 of the molar value. Calls of active or inactive are those of the source. The calls are words filed in the database; no cut-off is given here.

How the values were obtained:
[1] = tested on: UACC-62; experiment: Anticancer activity against human UACC-62 cells assessed as cell growth inhibition at 10 uM incubated for 48 hrs by sulforhodamine B assay; type: functional; details: read-out: GI
[2] = tested on: DU-145; experiment: Anticancer activity against human DU-145 cells assessed as cell growth inhibition at 10 uM incubated for 48 hrs by sulforhodamine B assay; type: functional; details: read-out: GI
Procedure, shortened: (§1)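 NCI-60 screen: cell lines grown in RPMI 1640 with 5% FBS and 2 mM L-glutamine, plated in 96-well plates at 5,000–40,000 cells/well depending on doubling time. Each line has one single-dose arm at 10 µM and one dose-response arm giving GI50.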

[3] = tested on: SNB-75; experiment: Anticancer activity against human SNB-75 cells assessed as cell growth inhibition incubated for 48 hrs by sulforhodamine B assay; type: functional
[4] = tested on: PC-3; experiment: Anticancer activity against human PC-3 cells assessed as cell growth inhibition incubated for 48 hrs by sulforhodamine B assay; type: functional
Procedure, shortened: (§2)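 NCI DTP 60-cell-line screen run at National Cancer Institute. Cells grown in RPMI 1640 with 5% fetal bovine serum and 2 mM L-glutamine, seeded at 5,000–40,000 cells/well depending on doubling time. Single-dose screen at 10 µM gives growth percentage; dose-response series gives GI50.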

[5] = tested on: NCI-H522; experiment: Anticancer activity against human NCI-H522 cells assessed as cell growth inhibition at 10 uM incubated for 48 hrs by sulforhodamine B assay; type: functional; details: read-out: GI; procedure, shortened: as §2
[6] = tested on: UO-31; experiment: Anticancer activity against human UO-31 cells assessed as cell growth inhibition incubated for 48 hrs by sulforhodamine B assay; type: functional
[7] = tested on: HL-60; experiment: Anticancer activity against human HL-60 cells assessed as cell growth inhibition at 10 uM incubated for 48 hrs by sulforhodamine B assay; type: functional; details: read-out: GI; procedure, shortened: as §1
[8] = tested on: LOX IMVI; experiment: Anticancer activity against human LOX IMVI cells assessed as cell growth inhibition incubated for 48 hrs by sulforhodamine B assay; type: functional; procedure, shortened: as §1
[9] = tested on: SR; experiment: Anticancer activity against human SR cells assessed as cell growth inhibition incubated for 48 hrs by sulforhodamine B assay; type: functional
[10] = tested on: RPMI-8226; experiment: Anticancer activity against human RPMI-8226 cells assessed as cell growth inhibition incubated for 48 hrs by sulforhodamine B assay; type: functional; procedure, shortened: as §2
[11] = tested on: EKVX; experiment: Anticancer activity against human EKVX cells assessed as cell growth inhibition at 10 uM incubated for 48 hrs by sulforhodamine B assay; type: functional; details: read-out: GI; procedure, shortened: as §1
[12] = tested on: OVCAR-3; experiment: Anticancer activity against human OVCAR-3 cells assessed as cell growth inhibition incubated for 48 hrs by sulforhodamine B assay; type: functional; procedure, shortened: as §2
[13] = tested on: CAKI-1; experiment: Anticancer activity against human CAKI-1 cells assessed as cell growth inhibition incubated for 48 hrs by sulforhodamine B assay; type: functional; procedure, shortened: as §1
[14] = tested on: T47D; experiment: Anticancer activity against human T47D cells assessed as cell growth inhibition incubated for 48 hrs by sulforhodamine B assay; type: functional
[15] = tested on: 786-0; experiment: Anticancer activity against human 786-0 cells assessed inhibition of cell growth after 48 hrs by CellTiter-Glo luminescent assay; type: functional, cell-based; details: 786-0, 48 h
Procedure, shortened: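 Renal lines grown in RPMI 1640 with 5% FBS and 2 mM L-glutamine, plated at 5,000–10,000 cells/well in 384-well plates and held 2–3 h at 37 °C, 5% CO2. Compounds were made as 20 mM DMSO stocks, given as ten 2-fold serial dilutions diluted 1:100 into cells, and incubated 48 h. Read-out was CellTiter-Glo luminescence after 10 min at room temperature.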

[16] = tested on: SF-268; experiment: Anticancer activity against human SF-268 cells assessed as cell growth inhibition at 10 uM incubated for 48 hrs by sulforhodamine B assay; type: functional; details: read-out: GI; procedure, shortened: as §2
[17] = tested on: UACC-62; experiment: Anticancer activity against human UACC-62 cells assessed as cell growth inhibition incubated for 48 hrs by sulforhodamine B assay; type: functional
[18] = tested on: A498; experiment: Anticancer activity against human A498 cells assessed inhibition of cell growth after 48 hrs by CellTiter-Glo luminescent assay; type: functional, cell-based; details: A498, 48 h
Procedure, shortened: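 Human tumour cells kept in RPMI 1640 with 5% FBS and 2 mM L-glutamine, seeded at 5,000–10,000 cells/well and left 2–3 h at 37°C, 5% CO2. Drugs taken from 20 mM DMSO stocks, serially halved ten times in DMSO, then added at 1:100 dilution. Cells exposed for 48 h at 37°C. Viability read by CellTiter-Glo luminescence after 10 min at room temperature.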

[19] = tested on: ACHN; experiment: Anticancer activity against human ACHN cells assessed as cell growth inhibition at 10 uM incubated for 48 hrs by sulforhodamine B assay; type: functional; details: read-out: GI; procedure, shortened: as §1
[20] = tested on: SK-MEL-5; experiment: Anticancer activity against human SK-MEL-5 cells assessed as cell growth inhibition incubated for 48 hrs by sulforhodamine B assay; type: functional; procedure, shortened: as §2
[21] = tested on: UO-31; experiment: Anticancer activity against human UO-31 cells assessed inhibition of cell growth after 48 hrs by CellTiter-Glo luminescent assay; type: functional, cell-based; details: UO-31, 48 h
Procedure, shortened: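 Renal lines grown in RPMI 1640 with 5% FBS and 2 mM L-glutamine, seeded into 384-well plates at 5,000–10,000 cells/well, held 2–3 h at 37 °C, 5% CO2. DMSO stocks (20 mM) serially halved ten times and added at 1:100. Cells exposed 48 h at 37 °C; CellTiter-Glo added, 10 min at room temperature, luminescence read.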

[22] = tested on: DNA; experiment: Induction of [32P]-labeled 49-mer oligonucleotide duplex DNA 25 (unknown origin) interstrand cross-linking at 2 mM for 48 hrs in presence of 2mM H2O2 by PAGE; type: functional
[23] = tested on: EKVX; experiment: Anticancer activity against human EKVX cells assessed as cell growth inhibition incubated for 48 hrs by sulforhodamine B assay; type: functional; procedure, shortened: as §1
[24] = tested on: MDA-MB-231; experiment: Anticancer activity against human MDA-MB-231 cells assessed as cell growth inhibition incubated for 48 hrs by sulforhodamine B assay; type: functional; procedure, shortened: as §2
[25] = tested on: SF-539; experiment: Anticancer activity against human SF-539 cells assessed as cell growth inhibition incubated for 48 hrs by sulforhodamine B assay; type: functional; procedure, shortened: as §2
[26] = tested on: DNA; experiment: Potentiation of H2O2 induced [32P]-labeled 49-mer oligonucleotide duplex DNA 25 (unknown origin) interstrand cross-linking at pH 8 in phosphate buffer solution assessed as rate constant and measured for 24 hrs by PAGE analysis; type: functional
[27] = tested on: SNB-19; experiment: Anticancer activity against human SNB-19 cells assessed as cell growth inhibition incubated for 48 hrs by sulforhodamine B assay; type: functional
[28] = tested on: SN12C; experiment: Anticancer activity against human SN12C cells assessed as cell growth inhibition incubated for 48 hrs by sulforhodamine B assay; type: functional
[29] = tested on: OVCAR-4; experiment: Anticancer activity against human OVCAR-4 cells assessed as cell growth inhibition incubated for 48 hrs by sulforhodamine B assay; type: functional; procedure, shortened: as §2
[30] = Toxicity in healthy human lymphocytes assessed as reduction in cell viability at 10 uM after 24 hrs by Annexin/PI staining based fluorescence assay; details: lymphocyte
Procedure, shortened: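 Normal donor lymphocytes (n=2) isolated from peripheral blood by Ficoll-hypaque, in RPMI with 10% autologous plasma. Exposed to 10 µM for 24 h; % viable cells by annexin/PI binding.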

[31] = tested on: ACHN; experiment: Anticancer activity against human ACHN cells assessed as cell growth inhibition incubated for 48 hrs by sulforhodamine B assay; type: functional; procedure, shortened: as §1
[32] = tested on: MDA-MB-468; experiment: Anticancer activity against human MDA-MB-468 cells assessed as cell growth inhibition incubated for 48 hrs by sulforhodamine B assay; type: functional; procedure, shortened: as §2
[33] = tested on: CLL cell; experiment: Induction of DNA damage in chronic lymphocytic leukemia patient lymphocytes assessed as apoptosis rate at 10 uM after 24 hrs by annexin/PI staining based flow cytometry; type: functional; details: Homo sapiens

- GI50 [4]: 2000 nM
- GI50 [10]: 2000 nM
- GI50 [12]: 2000 nM
- GI50 [14]: 2000 nM
- pIC50 [15]: 4.97
- GI50 [20]: 2000 nM
- GI50 [24]: 2000 nM
- GI50 [29]: 2000 nM
- GI50 [31]: 2000 nM
- GI50 [32]: 2000 nM
Compound: COc1cc(CBr)c(B2OC(C)(C)C(C)(C)O2)c(CBr)c1
- inhibition of growth at 10 µM [1]: < 50%
- inhibition of growth at 10 µM [2]: < 50%
- GI50 [3]: 2000 nM
- inhibition of growth at 10 µM [5]: < 50%
- GI50 [6]: 2000 nM
- inhibition of growth at 10 µM [7]: < 50%
- GI50 [8]: 2000 nM
- GI50 [9]: 2000 nM
- inhibition of growth at 10 µM [11]: < 50%
- GI50 [13]: 2000 nM
- inhibition of growth at 10 µM [16]: < 50%
- GI50 [17]: 2000 nM
- pIC50 [18]: 4.74
- inhibition of growth at 10 µM [19]: < 50%
- pIC50 [21]: 4.97
- Activity [22]: 36%
- GI50 [23]: 2000 nM
- GI50 [25]: 2000 nM
- Ka [26]: 0.000237 s⁻¹
- GI50 [27]: 2000 nM
- GI50 [28]: 2000 nM
- Activity [30]: Non-Toxic
- Activity [33]: Active
